The target of assay [1] is T1, Histone-lysine N-methyltransferase EHMT2 (Homo sapiens, UniProt Q96KQ7).
T1 sequence (Q96KQ7 whole entry): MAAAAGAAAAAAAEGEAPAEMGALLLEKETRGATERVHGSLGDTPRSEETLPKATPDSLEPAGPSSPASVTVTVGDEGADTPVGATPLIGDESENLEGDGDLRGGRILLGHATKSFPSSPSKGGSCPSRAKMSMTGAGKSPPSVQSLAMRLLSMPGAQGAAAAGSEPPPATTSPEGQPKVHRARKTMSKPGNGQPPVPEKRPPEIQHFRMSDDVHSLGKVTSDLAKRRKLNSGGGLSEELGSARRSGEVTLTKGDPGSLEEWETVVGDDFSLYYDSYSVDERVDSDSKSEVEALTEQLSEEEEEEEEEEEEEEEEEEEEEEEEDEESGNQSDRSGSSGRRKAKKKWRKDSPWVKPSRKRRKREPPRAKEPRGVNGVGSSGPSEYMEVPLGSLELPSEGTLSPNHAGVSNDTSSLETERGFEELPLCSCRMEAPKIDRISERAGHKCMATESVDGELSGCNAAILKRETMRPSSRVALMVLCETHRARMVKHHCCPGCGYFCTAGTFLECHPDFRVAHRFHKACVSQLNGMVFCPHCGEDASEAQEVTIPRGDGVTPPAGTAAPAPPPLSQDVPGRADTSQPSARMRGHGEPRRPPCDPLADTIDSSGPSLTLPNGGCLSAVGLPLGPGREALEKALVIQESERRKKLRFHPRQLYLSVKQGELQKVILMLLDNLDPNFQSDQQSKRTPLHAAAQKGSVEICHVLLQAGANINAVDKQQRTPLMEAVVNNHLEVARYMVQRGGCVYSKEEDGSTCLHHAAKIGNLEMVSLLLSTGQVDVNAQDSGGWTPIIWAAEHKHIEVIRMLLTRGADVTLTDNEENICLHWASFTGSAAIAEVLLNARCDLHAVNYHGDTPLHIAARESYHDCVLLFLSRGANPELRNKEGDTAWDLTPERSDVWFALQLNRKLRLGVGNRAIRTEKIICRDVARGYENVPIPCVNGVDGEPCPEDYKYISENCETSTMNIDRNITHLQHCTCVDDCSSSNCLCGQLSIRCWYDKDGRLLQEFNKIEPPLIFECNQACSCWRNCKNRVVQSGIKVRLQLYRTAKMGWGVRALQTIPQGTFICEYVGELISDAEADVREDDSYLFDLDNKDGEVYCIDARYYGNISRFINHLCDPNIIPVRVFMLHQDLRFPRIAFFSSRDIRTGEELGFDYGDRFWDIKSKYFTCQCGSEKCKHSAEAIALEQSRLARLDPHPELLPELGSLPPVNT
In words: Inhibition of HMT-G9a using S-adenosylmethionine and biotinylated H3 peptide after 1 hr. The essentials: (§1)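 GST-G9a (200 ng) or His-Set7/9 (931 ng) with BSA preincubated with compound (DMSO) in Tris-HCl pH 8.5 buffer with MgCl₂, KCl, 2-mercaptoethanol, sucrose, 1 h rt; then SAM (50 ng) and biotinylated H3 peptide (50 ng), 37 °C 2 h, boiled. Captured on streptavidin plate; G9a: anti-methylated-lysine antibody, Set7/9: anti-dimethyl-H3K4 antibody; HRP secondary, TMB, A650.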

For the next assay, the system named is P388. In words: Cytotoxicity against mouse P388 cells after 96 hrs by MTT assay. The conditions noted are these: P388, 96 h. Format: functional, cell-based. An outline of the steps:
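P388 cells grown in RPMI-1640 with 10% FBS, kanamycin and 2-hydroxyethyl disulfide at 37 °C, 5% CO2; seeded at 1 × 10⁴ cells/mL, test solution in RPMI-1640 added, 96 h incubation. MTT (1 mg/mL) added for 3 h, cells dissolved in DMSO after centrifugation; IC₅₀ determined.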
A general note: Tetrazolium assays rely on reduction of a dye to a coloured formazan, in cell work by metabolically active cells.

In assay [2] the target is T2, Histone-lysine N-methyltransferase SETD7 (Homo sapiens) (UniProt Q8WTS6).
T2 sequence (whole entry): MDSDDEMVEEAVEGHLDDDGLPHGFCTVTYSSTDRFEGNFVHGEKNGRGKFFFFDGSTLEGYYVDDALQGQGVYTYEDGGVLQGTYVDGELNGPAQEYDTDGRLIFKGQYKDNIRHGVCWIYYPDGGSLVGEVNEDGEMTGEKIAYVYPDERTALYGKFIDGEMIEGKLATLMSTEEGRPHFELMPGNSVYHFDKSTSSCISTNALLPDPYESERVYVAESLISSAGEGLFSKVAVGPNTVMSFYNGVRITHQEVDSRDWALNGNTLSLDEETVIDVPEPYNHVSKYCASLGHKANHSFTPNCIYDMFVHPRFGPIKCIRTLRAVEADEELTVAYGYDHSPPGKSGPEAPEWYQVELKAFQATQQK
The assay can be described thus: Inhibition of HMT-set7/9 using S-adenosylmethionine and biotinylated H3 peptide at 100 uM after 1 hr. The essentials: as §1

Active and inactive are the calls of the source. The rule behind the calls is not given here.

The values that follow come from ChEMBL document CHEMBL1949536, “Gliotoxin analogues from a marine-derived fungus, Penicillium sp., and their cytotoxic and histone methyltransferase inhibitory activities” (J Nat Prod, 2012).

With `CN1C(=O)[C@]23CC4=CC=C[C@H](O)[C@H]4N2C(=O)[C@@]1(CO)SS3` [GLIOTOXIN], the IC50 (commonly the concentration needed to halve the response being measured) worked out at 6.4 µM in assay [1] and 0.024 µM in the assay with P388. Further, the inhibition result in assay [2] is “inactive”.

For the compound `CS[C@]1(CO)C(=O)N2[C@H]3C(=CC=C[C@@H]3O)C[C@@]2(SC)C(=O)N1C` [BIS(DETHIO)BIS(METHYLTHIO)GLIOTOXIN], the IC50 in assay [1] was over 100 µM; in the assay with P388 it was 0.11 µM. Besides, the inhibition result in assay [2] is “inactive”.

Turning to `CS[C@]1(CO)C(=O)N2c3c(O)cccc3C[C@@]2(SC)C(=O)N1C` [DEHYDROBIS(METHYLTHIO)GLIOTOXIN], the IC50 turned out to be 58 µM in assay [1] and 0.11 µM with P388. Further, the inhibition result in assay [2] is “inactive”.

Consider `CN1C(=O)[C@]23Cc4ccccc4N2C(=O)[C@@]1(CO)SS3`, for which the IC50 is 55 µM in assay [1] and 0.058 µM in the assay on P388. Further, in assay [2], the inhibition result was “inactive”.

In the case of `CN1C(=O)[C@]23CC4=CC=C[C@H](O)[C@H]4N2C(=O)[C@@]1(CO)SSSS3` [GLIOTOXIN G], the IC50 in assay [1] came to 2.1 µM; in the assay on P388, 0.02 µM. In addition, the inhibition result in assay [2] was “inactive”.

For `C=C1C(=O)N2[C@H]3C(=CC=C[C@@H]3O)C[C@@]2(SC)C(=O)N1C`, the IC50 was over 100 µM in assay [1] and 3.4 µM in the assay with P388. The inhibition result in assay [2] was “inactive”.

In the case of `CN1C(=O)[C@]23Cc4cccc(O)c4N2C(=O)[C@@]1(CO)SS3`, the IC50 in assay [1] was found to be 2.6 µM; with P388, 0.056 µM. For the same compound, the inhibition result in assay [2] was “inactive”.
